Experiments:
[1] = Plasma concentration in rat at 4 mg/kg, po cassette dosing after 2 hrs; assay type: ADME, organism-based; parameters: dose 4 mg/kg, route oral
Summary of the method: (§1)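 Cassette screen: mixture of 4 compounds, each at 4 mg/kg, dosed orally to 2 rats; plasma sampled at 1 h and 2 h, solid-phase extracted and quantified by HPLC-UV or LC/MS against calibration standards in blank plasma (LOQ 7 ng/mL).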

[2] = Half life in rat liver microsomes; assay type: ADME
[3] = Mean residence time in monkey at 10 mg/kg, po; assay type: ADME, organism-based, Macaca mulatta; parameters: dose 10 mg/kg, route oral; details: rhesus monkey, in vivo
Summary of the method: (§2)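 Single-compound oral PK after overnight fast; 10 mg/kg given as suspension in 0.5% methylcellulose and 0.3% Tween-80, with or without 1% NMP as added solubilizer; N=3 per dose and route. Plasma kept on ice, centrifuged at 4°C, stored near -20°C, extracted by solid phase, quantified by HPLC-UV or LC/MS against blank-plasma standards (LOQ 7 ng/mL); non-compartmental analysis.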

[4] = Plasma protein binding in human; assay type: ADME, cell-free; details: read-out: PPB (converted)
[5] = tested on: Hepatitis C virus; experiment: Antiviral activity against Hepatitis C virus genotype 1b by cell-based replicon assay; assay type: functional, Hepacivirus hominis
[6] = Half life in rat at 2 mg/kg, iv; assay type: ADME, organism-based; parameters: dose 2 mg/kg, route intravenous; details: in vivo
Summary of the method: (§3)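 Fasted animals dosed IV by bolus at 2 mg/kg in 70% PEG-400:30% water; N=3 per dose and route. Plasma separated at 4°C, stored near -20°C, solid-phase extracted, assayed by HPLC-UV or LC/MS with blank-plasma calibration (r2 > 0.99, LOQ 7 ng/mL); parameters from non-compartmental analysis.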

[7] = Oral bioavailability in monkey at 10 mg/kg; assay type: ADME, organism-based, Macaca mulatta; details: rhesus monkey, in vivo; summary of the method: as §2
[8] = Oral bioavailability in rat at 10 mg/kg; assay type: ADME, organism-based; details: in vivo; summary of the method: as §2
[9] = biological target: Cytochrome P450 2C19 (Homo sapiens, UniProt P33261); experiment: Inhibition of CYP2C19 (unknown origin); assay type: ADME
[10] = Inhibition of recombinant Hepatitis C virus genotype 1b Con1 NS5B RNA dependent RNA polymerase delta21; parameters: species or system Hepatitis C virus subtype 1b
Summary of the method: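 Biochemical polymerase assay with C-terminally truncated genotype 1b NS5B∆21; IC50 taken as mean of duplicates.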

[11] = tested on: Canis familiaris; experiment: Cardiotoxicity in dog assessed as electrocardiographic parameters up to 200 mg/kg; assay type: toxicity, organism-based, Canis lupus familiaris; parameters: dose 200 mg/kg; details: in vivo
[12] = tested on: Rhesus monkey; experiment: Half life in monkey at 2 mg/kg, iv; assay type: ADME, organism-based, Macaca mulatta; parameters: dose 2 mg/kg, route intravenous; details: in vivo; summary of the method: as §3
[13] = Oral bioavailability in dog at 10 mg/kg; assay type: ADME, organism-based, Canis lupus familiaris; details: in vivo; summary of the method: as §2
[14] = tested on: Hepatitis C virus; experiment: Antiviral activity against Hepatitis C virus genotype 1a by cell-based replicon assay; assay type: functional, Hepacivirus hominis; details: subtype 1a
[15] = Ratio of drug level in rat liver to plasma after 6 hrs; assay type: ADME, cell-free
[16] = tested on: Rhesus monkey; experiment: Volume of distribution at steady state in monkey at 2 mg/kg, iv; assay type: ADME, organism-based, Macaca mulatta; parameters: dose 2 mg/kg, route intravenous; details: in vivo; summary of the method: as §3
[17] = Cmax in dog at 10 mg/kg, po; assay type: ADME, organism-based, Canis lupus familiaris; parameters: dose 10 mg/kg, route oral; details: in vivo; summary of the method: as §2
[18] = Cytotoxicity against human HuH7 cells assessed as cell viability by MTT assay; assay type: cell-based; details: Huh-7 cells, read-out: TC50 (the source's name)
[19] = biological target: Cytochrome P450 2C9 (Homo sapiens, UniProt P11712); experiment: Inhibition of CYP2C9 (unknown origin); assay type: ADME
[20] = Cmax in rat at 10 mg/kg, po; assay type: ADME, organism-based; parameters: dose 10 mg/kg, route oral; details: in vivo; summary of the method: as §2
[21] = Lipophilicity, log D of the compound at pH 7.4; assay type: physicochemical; details: buffer
[22] = biological target: Voltage-gated inwardly rectifying potassium channel KCNH2 (Homo sapiens, UniProt Q12809); experiment: Inhibition of human ERG channel at 0.8 uM
[23] = Clearance in rat at 2 mg/kg, iv; assay type: ADME, organism-based; parameters: dose 2 mg/kg, route intravenous; details: in vivo; summary of the method: as §3
[24] = tested on: Hepatitis C virus; experiment: Antiviral activity against Hepatitis C virus genotype 1b assessed as shift in EC50 by cell-based replicon assay in presence of 40% human serum; assay type: functional, Hepacivirus hominis
[25] = Dissociation constant, pKa of the compound; assay type: physicochemical
Summary of the method: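 pKa derived from pH titration curves.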

[26] = Inhibition of calf thymus DNA-dependent RNA polymerase; parameters: species or system Bos taurus
[27] = AUC in dog at 10 mg/kg, po; assay type: ADME, organism-based, Canis lupus familiaris; parameters: dose 10 mg/kg, route oral; details: plasma; summary of the method: as §2
[28] = AUC in rat at 10 mg/kg, po; assay type: ADME, organism-based; parameters: dose 10 mg/kg, route oral; details: plasma; summary of the method: as §2
[29] = Permeability across apical at pH6 to basolateral side at pH 7.4 in human Caco2 cells; assay type: ADME, cell-based; details: Caco-2, pH 6, read-out: permeability
Summary of the method: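 Caco-2 monolayer permeability measured apical to basolateral, apical side at pH 6.0 and basolateral at pH 7.4.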

[30] = tested on: Salmonella typhimurium; experiment: Mutagenic activity in Salmonella typhimurium by Ames test; assay type: toxicity, organism-based; details: salmonella enterica subsp. enterica serovar typhimurium
Summary of the method: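 Ames test run with and without metabolic activation at doses up to maximum solubility.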

[31] = Half life in human liver microsomes; assay type: ADME
[32] = Plasma concentration in rat at 4 mg/kg, po cassette dosing after 1 hr; assay type: ADME, organism-based; parameters: dose 4 mg/kg, route oral; summary of the method: as §1
[33] = Cardiotoxicity in guinea pig papillary muscles assessed as action potential duration at 90% repolarization
[34] = Permeability across apical to basolateral side in human Caco2 cells; assay type: ADME, cell-based; details: Caco-2, read-out: permeability
[35] = tested on: Rhesus monkey; experiment: Clearance in monkey at 2 mg/kg, iv; assay type: ADME, organism-based, Macaca mulatta; parameters: dose 2 mg/kg, route intravenous; details: in vivo; summary of the method: as §3
[36] = biological target: Cytochrome P450 2D6 (Homo sapiens, UniProt P10635); experiment: Inhibition of CYP2D6 (unknown origin); assay type: ADME
[37] = biological target: Cytochrome P450 3A4 (Homo sapiens, UniProt P08684); experiment: Inhibition of CYP3A4 (unknown origin); assay type: ADME
[38] = biological target: T1, Cytochrome P450 1A2 (Homo sapiens, UniProt P05177); experiment: Inhibition of CYP1A2 (unknown origin); assay type: ADME
T1 sequence (P05177 whole entry): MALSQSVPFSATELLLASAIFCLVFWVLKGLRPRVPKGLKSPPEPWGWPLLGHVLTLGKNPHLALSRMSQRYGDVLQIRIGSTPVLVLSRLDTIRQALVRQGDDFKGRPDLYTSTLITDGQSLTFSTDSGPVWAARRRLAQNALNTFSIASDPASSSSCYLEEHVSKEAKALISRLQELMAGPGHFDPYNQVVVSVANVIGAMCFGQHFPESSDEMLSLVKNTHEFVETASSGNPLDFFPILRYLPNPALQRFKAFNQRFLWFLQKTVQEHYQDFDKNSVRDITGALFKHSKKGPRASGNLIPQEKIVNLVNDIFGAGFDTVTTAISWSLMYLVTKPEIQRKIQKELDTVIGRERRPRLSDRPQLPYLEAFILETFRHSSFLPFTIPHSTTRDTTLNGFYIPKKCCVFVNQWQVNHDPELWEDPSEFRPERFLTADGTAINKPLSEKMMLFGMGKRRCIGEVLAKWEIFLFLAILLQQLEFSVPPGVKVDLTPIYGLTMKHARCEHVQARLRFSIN

[39] = Inhibition of Hepatitis C virus genotype 1b Con1 NS5B RNA dependent RNA polymerase activity using Bright-Glo luciferase substrate by cell-based 1b luciferase reporter assay; parameters: species or system Hepatitis C virus (isolate Con1)
Summary of the method: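 Cell-based genotype 1b luciferase reporter replicon assay; EC50 determined in duplicate, values averaged over at least two determinations.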

[40] = Cmax in monkey at 10 mg/kg, po; assay type: ADME, organism-based, Macaca mulatta; parameters: dose 10 mg/kg, route oral; details: rhesus monkey, in vivo; summary of the method: as §2
[41] = Clearance in dog at 2 mg/kg, iv; assay type: ADME, organism-based, Canis lupus familiaris; parameters: dose 2 mg/kg, route intravenous; details: in vivo; summary of the method: as §3
[42] = Mean residence time in dog at 10 mg/kg, po; assay type: ADME, organism-based, Canis lupus familiaris; parameters: dose 10 mg/kg, route oral; details: in vivo; summary of the method: as §2
[43] = AUC in monkey at 10 mg/kg, po; assay type: ADME, organism-based, Macaca mulatta; parameters: dose 10 mg/kg, route oral; details: rhesus monkey, plasma; summary of the method: as §2
[44] = Volume of distribution at steady state in rat at 2 mg/kg, iv; assay type: ADME, organism-based; parameters: dose 2 mg/kg, route intravenous; details: in vivo, read-out: Vdss; summary of the method: as §3
[45] = Half life in dog at 2 mg/kg, iv; assay type: ADME, organism-based, Canis lupus familiaris; parameters: dose 2 mg/kg, route intravenous; details: in vivo; summary of the method: as §3
[46] = Inhibition of HCV full-length NS5B polymerase; parameters: species or system Hepacivirus hominis
Summary of the method: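 Polymerase inhibition with full-length NS5B enzyme in a biochemical assay; IC50 averaged from duplicate measurements, at least two determinations.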

[47] = Mean residence time in rat at 10 mg/kg, po; assay type: ADME, organism-based; parameters: dose 10 mg/kg, route oral; details: in vivo; summary of the method: as §2
[48] = Volume of distribution at steady state in dog at 2 mg/kg, iv; assay type: ADME, organism-based, Canis lupus familiaris; parameters: dose 2 mg/kg, route intravenous; details: in vivo, read-out: Vdss; summary of the method: as §3

Cytochrome P450 2D6, sequence (P10635 whole entry): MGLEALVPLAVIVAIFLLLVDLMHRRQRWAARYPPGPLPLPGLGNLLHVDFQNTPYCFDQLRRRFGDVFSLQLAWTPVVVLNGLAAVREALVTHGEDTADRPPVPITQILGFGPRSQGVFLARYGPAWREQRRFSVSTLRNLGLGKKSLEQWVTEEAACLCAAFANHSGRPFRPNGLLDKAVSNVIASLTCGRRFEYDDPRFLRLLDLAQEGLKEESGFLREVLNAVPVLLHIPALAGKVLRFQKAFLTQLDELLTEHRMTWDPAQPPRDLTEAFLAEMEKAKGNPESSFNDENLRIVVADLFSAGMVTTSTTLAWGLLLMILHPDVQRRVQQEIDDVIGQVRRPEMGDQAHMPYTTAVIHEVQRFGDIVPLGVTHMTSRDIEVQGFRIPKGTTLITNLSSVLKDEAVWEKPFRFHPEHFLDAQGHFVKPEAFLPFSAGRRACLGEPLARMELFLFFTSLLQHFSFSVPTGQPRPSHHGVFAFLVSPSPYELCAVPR
Cytochrome P450 2C9, sequence (P11712 whole entry): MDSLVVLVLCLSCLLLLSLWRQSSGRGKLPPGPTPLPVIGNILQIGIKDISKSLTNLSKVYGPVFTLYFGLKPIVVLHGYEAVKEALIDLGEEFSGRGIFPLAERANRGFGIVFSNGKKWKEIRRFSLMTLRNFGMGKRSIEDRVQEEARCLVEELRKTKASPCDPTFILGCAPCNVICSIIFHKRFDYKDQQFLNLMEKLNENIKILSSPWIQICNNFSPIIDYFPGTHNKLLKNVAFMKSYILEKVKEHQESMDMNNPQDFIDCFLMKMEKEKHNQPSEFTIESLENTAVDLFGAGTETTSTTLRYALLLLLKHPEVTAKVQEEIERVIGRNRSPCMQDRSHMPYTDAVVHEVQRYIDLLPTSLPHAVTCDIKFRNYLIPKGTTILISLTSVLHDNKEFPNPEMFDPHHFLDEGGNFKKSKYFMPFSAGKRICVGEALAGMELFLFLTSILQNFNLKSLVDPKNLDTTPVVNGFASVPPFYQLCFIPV
Voltage-gated inwardly rectifying potassium channel KCNH2, sequence (Q12809 whole entry): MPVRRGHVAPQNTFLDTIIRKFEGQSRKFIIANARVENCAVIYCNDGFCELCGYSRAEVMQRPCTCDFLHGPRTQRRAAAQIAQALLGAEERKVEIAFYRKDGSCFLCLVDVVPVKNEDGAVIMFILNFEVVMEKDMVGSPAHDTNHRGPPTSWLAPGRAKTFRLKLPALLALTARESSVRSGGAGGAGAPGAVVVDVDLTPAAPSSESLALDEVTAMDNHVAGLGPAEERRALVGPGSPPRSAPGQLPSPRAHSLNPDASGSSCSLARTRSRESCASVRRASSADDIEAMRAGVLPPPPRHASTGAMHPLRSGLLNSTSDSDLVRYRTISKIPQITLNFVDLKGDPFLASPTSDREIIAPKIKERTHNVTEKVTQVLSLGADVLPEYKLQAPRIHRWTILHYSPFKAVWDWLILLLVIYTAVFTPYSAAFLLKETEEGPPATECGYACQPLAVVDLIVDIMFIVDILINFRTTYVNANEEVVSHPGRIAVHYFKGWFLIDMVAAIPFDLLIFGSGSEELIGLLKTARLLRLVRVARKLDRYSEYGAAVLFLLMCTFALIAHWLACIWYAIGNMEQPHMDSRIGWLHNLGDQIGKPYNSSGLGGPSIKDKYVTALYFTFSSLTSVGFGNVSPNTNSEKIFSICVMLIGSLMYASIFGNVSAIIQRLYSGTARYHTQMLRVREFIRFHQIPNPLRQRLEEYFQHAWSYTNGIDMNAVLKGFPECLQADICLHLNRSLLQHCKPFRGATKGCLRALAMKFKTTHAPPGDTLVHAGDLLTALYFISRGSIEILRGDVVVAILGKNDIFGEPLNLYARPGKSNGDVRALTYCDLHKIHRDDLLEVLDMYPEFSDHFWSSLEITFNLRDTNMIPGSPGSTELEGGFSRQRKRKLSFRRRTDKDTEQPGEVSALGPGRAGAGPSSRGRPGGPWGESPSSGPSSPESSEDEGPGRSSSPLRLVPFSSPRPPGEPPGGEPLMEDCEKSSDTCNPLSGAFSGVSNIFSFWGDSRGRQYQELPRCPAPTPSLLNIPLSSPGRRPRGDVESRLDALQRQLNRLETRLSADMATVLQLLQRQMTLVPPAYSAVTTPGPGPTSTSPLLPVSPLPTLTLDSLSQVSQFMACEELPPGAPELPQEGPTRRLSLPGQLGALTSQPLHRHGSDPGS
Cytochrome P450 3A4, sequence (P08684 whole entry): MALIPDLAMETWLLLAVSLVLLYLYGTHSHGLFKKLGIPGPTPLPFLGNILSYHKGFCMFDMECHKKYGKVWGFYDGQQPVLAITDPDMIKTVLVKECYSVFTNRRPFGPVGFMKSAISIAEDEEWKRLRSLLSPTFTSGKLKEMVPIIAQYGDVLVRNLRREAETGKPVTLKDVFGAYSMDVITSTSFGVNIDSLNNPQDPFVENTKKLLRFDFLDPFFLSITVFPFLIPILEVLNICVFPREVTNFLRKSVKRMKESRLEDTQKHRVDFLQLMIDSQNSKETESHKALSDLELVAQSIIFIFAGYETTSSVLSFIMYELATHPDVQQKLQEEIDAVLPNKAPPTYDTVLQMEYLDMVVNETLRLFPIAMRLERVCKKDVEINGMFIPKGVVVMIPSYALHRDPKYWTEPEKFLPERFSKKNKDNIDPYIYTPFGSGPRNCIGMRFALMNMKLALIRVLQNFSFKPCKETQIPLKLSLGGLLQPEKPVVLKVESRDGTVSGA
Cytochrome P450 2C19, sequence (P33261 whole entry): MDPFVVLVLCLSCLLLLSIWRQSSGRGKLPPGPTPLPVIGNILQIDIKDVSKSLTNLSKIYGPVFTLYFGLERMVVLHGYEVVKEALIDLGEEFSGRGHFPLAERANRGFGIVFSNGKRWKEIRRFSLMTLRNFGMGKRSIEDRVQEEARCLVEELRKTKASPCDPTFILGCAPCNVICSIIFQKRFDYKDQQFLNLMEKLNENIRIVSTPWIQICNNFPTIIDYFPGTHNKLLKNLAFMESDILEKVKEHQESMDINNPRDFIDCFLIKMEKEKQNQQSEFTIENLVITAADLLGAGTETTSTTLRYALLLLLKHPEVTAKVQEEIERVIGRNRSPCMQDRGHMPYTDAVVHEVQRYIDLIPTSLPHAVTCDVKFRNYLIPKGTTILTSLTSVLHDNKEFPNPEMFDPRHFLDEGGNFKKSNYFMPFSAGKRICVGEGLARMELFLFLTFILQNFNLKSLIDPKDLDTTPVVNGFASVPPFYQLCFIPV

CCOc1cc(NC(=O)C2(NC(=O)c3ccc4c(C5CCCC5)c(-c5ncc(Cl)cn5)n(C)c4c3)CCC2)ccc1/C=C/C(=O)O
concentration at 2 h [1]: 2.3 µM
half-life [2]: 1.73 h
MRT [3]: 6.1 h
fraction unbound [4]: 0.004
EC50 [5]: 0.011 µM
half-life [6]: 2.4 h
bioavailability [7]: 72%
bioavailability [8]: 19%
IC50 [9]: > 30 µM
IC50 [10]: 0.084 µM
Activity [11]: Non-toxic
t1/2 [12]: 3 h
bioavailability [13]: 29%
EC50 [14]: 0.029 µM
Kp at 6 h [15]: 5
Vdss [16]: 0.6 L/kg
Cmax [17]: 8.1 µM
CC50 [18]: 38 µM
IC50 [19]: 13.5 µM
Cmax [20]: 6.3 µM
logD [21]: 4.1
inhibition (INH) [22]: Not Active
clearance [23]: 0.156 L/h/kg
fold change (FC) [24]: 3.8
pKa [25]: 6.5
IC50 [26]: 70 µM
AUC [27]: 76 µM·h
AUC [28]: 19 µM·h
Papp A→B [29]: 130 nm/s
Activity [30]: Non-toxic
half-life [31]: 1.7 h
concentration at 1 h [32]: 3.4 µM
Activity [33]: Non-toxic
Papp A→B [34]: 130 nm/s
CL [35]: 0.216 L/h/kg
IC50 [36]: > 30 µM
IC50 [37]: > 30 µM
IC50 [38]: > 30 µM
EC50 [39]: 0.013 µM
Cmax [40]: 9.6 µM
clearance [41]: 0.06 L/h/kg
MRT [42]: 8 h
AUC [43]: 53 µM·h
Vd [44]: 0.38 L/kg
half-life [45]: 4.5 h
IC50 [46]: 0.11 µM
MRT [47]: 3.6 h
Vd [48]: 0.38 L/kg

Cn1c(-c2ccccn2)c(C2CCCC2)c2ccc(C(=O)NC3(C(=O)Nc4ccc(/C=C/C(=O)O)cc4)CCC3)cc21 [BILB-1941]
fraction unbound [4]: 0.008
bioavailability [7]: 70%
IC50 [10]: 0.067 µM
CC50 [18]: 93 µM
IC50 [19]: 3.5 µM
logD [21]: 3.3
fold change (FC) [24]: 3
pKa [25]: 4.5
AUC [28]: 23 µM·h
Papp A→B [29]: 110 nm/s
IC50 [36]: > 30 µM
IC50 [38]: 13 µM
IC50 [46]: 0.06 µM

COCCOc1cc(NC(=O)C2(NC(=O)c3ccc4c(C5CCCC5)c(-c5ncc(Cl)cn5)n(C)c4c3)CCC2)ccc1/C=C/C(=O)O
concentration at 2 h [1]: 1.1 µM
half-life [6]: 2.1 h
bioavailability [8]: 16%
Cmax [20]: 4.1 µM
clearance [23]: 0.222 L/h/kg
AUC [28]: 10.6 µM·h
half-life [31]: > 5 h
concentration at 1 h [32]: 1.7 µM
Papp A→B [34]: 170 nm/s
EC50 [39]: 0.013 µM
Vd [44]: 0.29 L/kg
IC50 [46]: 0.2 µM
MRT [47]: 4.1 h

From ChEMBL document CHEMBL3351932, “Discovery of BI 207524, an indole diamide NS5B thumb pocket 1 inhibitor with improved potency for the potential treatment of chronic hepatitis C virus infection” (J Med Chem, 2014)
